Data set [1] addresses T1, Ectonucleoside triphosphate diphosphohydrolase 8 (Homo sapiens) (UniProt Q5MY95).
T1 sequence (whole entry): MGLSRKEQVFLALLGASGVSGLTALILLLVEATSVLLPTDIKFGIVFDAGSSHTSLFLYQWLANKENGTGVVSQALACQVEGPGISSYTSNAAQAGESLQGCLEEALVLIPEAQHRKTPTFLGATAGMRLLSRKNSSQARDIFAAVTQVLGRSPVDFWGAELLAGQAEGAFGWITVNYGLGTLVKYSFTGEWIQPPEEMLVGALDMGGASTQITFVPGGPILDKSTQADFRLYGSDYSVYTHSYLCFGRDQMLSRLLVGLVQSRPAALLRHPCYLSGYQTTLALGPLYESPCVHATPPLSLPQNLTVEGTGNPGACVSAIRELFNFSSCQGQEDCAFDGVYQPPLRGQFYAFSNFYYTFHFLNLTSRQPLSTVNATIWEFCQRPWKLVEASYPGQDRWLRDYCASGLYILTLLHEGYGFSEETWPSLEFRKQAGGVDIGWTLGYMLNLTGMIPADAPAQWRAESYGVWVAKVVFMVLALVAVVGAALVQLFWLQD
The data set can be described thus: Activation of human NTPDase8 using ATP as substrate preincubated for 3 mins followed by substrate addition measured after 10 mins by malachite green reagent-based assay relative to control. Put shortly: (§1)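 Compound at 100 μM, 3 min preincubation, 100 μM ATP, 10 min. Stopped with malachite green; Pi read at 630 nm. Blank with enzyme added after stop subtracted. Activity with ATP alone taken as 100%.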

In data set [2] the target is T2, Ectonucleoside triphosphate diphosphohydrolase 2 (Homo sapiens) (UniProt Q9Y5L3).
T2 sequence (whole entry): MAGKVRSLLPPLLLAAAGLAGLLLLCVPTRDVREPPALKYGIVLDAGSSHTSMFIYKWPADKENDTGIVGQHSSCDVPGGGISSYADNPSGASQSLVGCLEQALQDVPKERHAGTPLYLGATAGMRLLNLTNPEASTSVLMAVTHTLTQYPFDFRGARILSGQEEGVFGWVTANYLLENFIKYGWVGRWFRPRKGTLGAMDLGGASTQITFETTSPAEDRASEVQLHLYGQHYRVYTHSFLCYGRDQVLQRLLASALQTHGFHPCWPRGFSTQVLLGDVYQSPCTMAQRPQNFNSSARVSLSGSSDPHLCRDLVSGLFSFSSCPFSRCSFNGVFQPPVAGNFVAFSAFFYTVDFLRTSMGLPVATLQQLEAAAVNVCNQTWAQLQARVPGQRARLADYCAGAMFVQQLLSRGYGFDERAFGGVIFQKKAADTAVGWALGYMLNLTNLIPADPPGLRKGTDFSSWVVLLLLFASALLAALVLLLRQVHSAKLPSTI
The data set can be described thus: Activation of human NTPDase2 using ATP as substrate preincubated for 3 mins followed by substrate addition measured after 10 mins by malachite green reagent-based assay relative to control. The gist of the method:
as §1

For data set [3], the target named is T3, Ectonucleoside triphosphate diphosphohydrolase 1 (Homo sapiens) (UniProt P49961).
T3 sequence (whole entry): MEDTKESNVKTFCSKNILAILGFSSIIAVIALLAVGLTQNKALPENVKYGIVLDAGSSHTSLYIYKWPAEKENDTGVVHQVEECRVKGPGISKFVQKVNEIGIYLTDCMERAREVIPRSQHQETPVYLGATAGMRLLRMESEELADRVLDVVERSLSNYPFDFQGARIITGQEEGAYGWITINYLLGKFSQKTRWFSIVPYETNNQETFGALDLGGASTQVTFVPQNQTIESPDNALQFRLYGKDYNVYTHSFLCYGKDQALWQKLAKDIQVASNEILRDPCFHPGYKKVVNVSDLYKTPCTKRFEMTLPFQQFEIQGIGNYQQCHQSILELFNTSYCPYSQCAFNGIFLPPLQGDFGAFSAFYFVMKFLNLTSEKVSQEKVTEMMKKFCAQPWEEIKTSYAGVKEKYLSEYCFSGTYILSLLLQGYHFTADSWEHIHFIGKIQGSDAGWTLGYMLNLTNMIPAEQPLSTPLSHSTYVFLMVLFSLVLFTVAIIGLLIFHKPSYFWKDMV
In words: Activation of human NTPDase1 using ATP as substrate preincubated for 3 mins followed by substrate addition measured after 10 mins by malachite green reagent-based assay relative to control. The gist of the method:
as §1

Data set [4] concerns the target T4, Ectonucleoside triphosphate diphosphohydrolase 3 (Homo sapiens) (UniProt O75355).
T4 sequence (whole entry): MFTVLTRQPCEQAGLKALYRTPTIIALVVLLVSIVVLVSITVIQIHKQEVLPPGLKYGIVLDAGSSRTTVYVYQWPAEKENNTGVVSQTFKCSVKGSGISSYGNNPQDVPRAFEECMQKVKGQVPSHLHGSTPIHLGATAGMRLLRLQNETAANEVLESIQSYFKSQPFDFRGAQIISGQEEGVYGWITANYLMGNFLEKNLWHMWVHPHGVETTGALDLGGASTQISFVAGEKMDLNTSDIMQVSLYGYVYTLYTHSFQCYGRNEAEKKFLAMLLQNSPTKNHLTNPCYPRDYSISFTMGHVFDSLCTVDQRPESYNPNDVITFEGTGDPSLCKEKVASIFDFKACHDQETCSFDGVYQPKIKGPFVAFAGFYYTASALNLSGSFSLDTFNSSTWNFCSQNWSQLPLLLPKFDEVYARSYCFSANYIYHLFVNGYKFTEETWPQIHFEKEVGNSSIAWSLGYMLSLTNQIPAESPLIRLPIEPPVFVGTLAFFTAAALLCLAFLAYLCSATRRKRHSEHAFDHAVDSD
The data set can be described thus: Activation of human NTPDase3 using ATP as substrate preincubated for 3 mins followed by substrate addition measured after 10 mins by malachite green reagent-based assay relative to control. The gist of the method:
as §1

The nature of data set [5]: Drug level treated with UTP 5'-O-Palpha,alpha-dithiophosphate at 2 mM at pH 11.7 at room temperature after 25 days by 31P NMR method. The data set is classed as physicochemical. Conditions: pH 11.7, 600 h, 2000 µM.
Data set [6] is described as follows: Drug level treated with UTP 5'-O-Palpha,alpha-dithiophosphate at 2 mM at pH 1.7 at room temperature after 23 days by 31P NMR method. Format: physicochemical. The settings on record: pH 1.7, 552 h, 2000 µM.

The structures appear in SMILES notation.

In the case of `O=c1ccn([C@@H]2O[C@H](COP(=S)(S)OP(=O)(O)OP(=O)(O)O)[C@@H](O)[C@H]2O)c(=O)[nH]1` (stereo partly specified), the Activity in data set [1], in data set [2], in data set [3] and in data set [4] was 7 to 27% each time.

As to `O=c1ccn([C@@H]2O[C@H](COP(=S)(S)OP(=O)(O)O)[C@@H](O)[C@H]2O)c(=O)[nH]1` (stereo partly specified), the Drug metabolism result in data set [5] and in data set [6] was “Metabolite_Detected” in each case.

The values above are taken from ChEMBL document CHEMBL4177769, “Highly Selective and Potent Ectonucleotide Pyrophosphatase-1 (NPP1) Inhibitors Based on Uridine 5'-Pα,α-Dithiophosphate Analogues” (J Med Chem, 2018).
